Laboratory results published in ChEMBL document CHEMBL2093137, “WHO-TDR NTD Screening”.
Converted amounts (≈) assume the structure as drawn.

Tests used:
[1] = system: Trypanosoma brucei brucei; assay: WHO-TDR: Human African Trypanosomiasis (HAT); format: functional, organism-based; settings: Squib-427
Procedure, shortened: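 Bloodstream forms of the Trypanosoma brucei Squib 427 strain were tested in a whole-organism screen with a diverse library from Life Chemicals of 10,000 compounds. Before screening, the library was filtered for drug-likeness and for reactive groups. The assay used previously published standard procedures and included reference drugs as positive controls. Potency against the parasite is expressed as IC50.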

[2] = system: Leishmania infantum; assay: WHO-TDR: Leishmaniasis; format: functional, organism-based, Mus musculus; settings: Macrophage
Procedure, shortened: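 Following previously published standard procedures, a whole-organism screen was run on Leishmania infantum MHOM/MA(BE)/67 amastigotes within murine peritoneal macrophages, with a reference drug as positive control. The 10,000 compounds tested formed a diverse Life Chemicals library filtered for drug-likeness and reactive groups. Potency against the parasite is reported as IC50.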

[3] = system: Onchocerca ochengi; assay: (§1) WHO-TDR: Onchocerciasis; format: functional; parameters: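 at 12.5 µM on microfilariae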
Procedure, shortened: (§2)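 Values are reported as percent inhibition and as IC50. They come from a whole-organism screen of a 10,000-compound diverse Life Chemicals library against microfilariae of Onchocerca ochengi or Onchocerca lienalis. The screen followed previously published standard procedures, with reference drugs as positive controls.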

[4] = system: Onchocerca ochengi; assay: as §1; format: functional; parameters: concentration or dose not given beside the values; procedure, shortened: as §2; remark: listed apart in the source
[5] = system: Schistosoma mansoni; assay: WHO-TDR: Schistosomiasis; format: functional; parameters: concentration or dose not given beside the values
Procedure, shortened: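 Values are reported as percent inhibition and IC50. They come from a whole-organism screen of a 10,000-compound diverse Life Chemicals library against larval and/or adult worms of Schistosoma mansoni, Puerto Rican strain. The library had been filtered for drug-likeness and reactive groups.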

[6] = system: Trypanosoma cruzi; assay: WHO-TDR: Chagas disease; format: functional, organism-based, Homo sapiens; settings: MRC5
Procedure, shortened: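 Intracellular amastigotes of the Trypanosoma cruzi Tulahuen CL2 beta-galactosidase strain, grown in MRC-5SV2 human lung fibroblast host cells, were tested in a whole-organism screen. The compounds came from a 10,000-member diverse Life Chemicals library that had been filtered for drug-likeness and reactive groups. Previously published standard procedures were followed, with a reference drug as positive control, and potency is reported as IC50.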

[7] = WHO-TDR: Cytotoxicity; format: toxicity, cell-based; settings: human, MRC5 cells
[8] = system: Plasmodium falciparum K1; assay: WHO-TDR: Malaria; format: functional, organism-based, Homo sapiens; settings: Erythrocyte
Procedure, shortened: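 Following previously published standard procedures, with a reference drug serving as positive control, compounds were tested on the Plasmodium falciparum K1 strain inside human red blood cells. The 10,000-compound diverse set came from Life Chemicals after filtering for drug-likeness and reactive groups. Potency against the parasite appears as IC50.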

[9] = system: Onchocerca lienalis; assay: as §1; format: functional; parameters: concentration or dose not given beside the values; procedure, shortened: as §2;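 further: at 12.5 µM on microfilariae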
[10] = system: Brugia malayi; assay: WHO-TDR: Lymphatic Filariasis; format: functional; parameters: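 tested at 10 µM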
Procedure, shortened: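 Values are percent inhibition and IC50 from a whole-organism screen against Brugia malayi microfilariae. The compounds, 10,000 in all, came from a diverse Life Chemicals library filtered for drug-likeness and reactive groups.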

SMILES | IC50 [1] [µg/mL] | IC50 [2] [µg/mL] | IC50 [8] [µg/mL] | % Inhibition [3] [%] | % Inhibition [4] [%] | % Inhibition [5] [%] | IC50 [6] [µg/mL] | IC50 [7] [µg/mL] | % Inhibition [9] [%] | % Inhibition [10] [%]
COc1ccc(-c2nc(NC(=O)Cc3ccc(SC)cc3)sc2C)cc1 | 3.73 (≈ 9.71 µM) | 3.73 (≈ 9.71 µM) | 0.271 (≈ 0.705 µM) |  |  | 0 | 1.95 (≈ 5.07 µM) | 1.29 (≈ 3.37 µM) | 45.5 | 0
CS(=O)(=O)c1ccc(CC(=O)Nc2nc(-c3ccc(Cl)s3)cs2)cc1 | > 12.4 | 4.01 (≈ 9.71 µM) | > 12.4 |  |  | 0 | 0.575 (≈ 1.39 µM) | 1.53 (≈ 3.7 µM) | 11.35 | 0
CS(=O)(=O)c1ccc(CC(=O)Nc2nc3c(s2)-c2cccc4cccc-3c24)cc1 | 4.29 (≈ 10.2 µM) | 4.08 (≈ 9.71 µM) | 7.42 (≈ 17.6 µM) |  |  | 0 | 0.317 (≈ 0.754 µM) | 0.688 (≈ 1.64 µM) | 11.35 | 0
C=CCn1/c(=N\C(=O)Cc2ccc(S(C)(=O)=O)cc2)sc2c(OC)ccc(OC)c21 | 0.462 (≈ 1.03 µM) | 4.34 (≈ 9.71 µM) | 11.2 (≈ 25.1 µM) |  |  | 0 | 4.07 (≈ 9.11 µM) | 13.2 (≈ 29.6 µM) | 13.3 | 0
CCS(=O)(=O)c1ccc(CC(=O)Nc2nc3c(s2)CCc2ccccc2-3)cc1 | 4.01 (≈ 9.71 µM) | > 12.4 | 12.4 (≈ 30 µM) |  |  | 0 | 0.436 (≈ 1.06 µM) | 0.908 (≈ 2.2 µM) | 0 | 0
CC(C)Sc1ccc(C(=O)Nc2nc(-c3ccccn3)cs2)cc1 | 0.341 (≈ 0.959 µM) | > 10.7 | 0.138 (≈ 0.388 µM) |  |  | 0 | 0.368 (≈ 1.04 µM) | 3.11 (≈ 8.75 µM) | 86.7 | 0
CC(C)S(=O)(=O)c1ccc(C(=O)Nc2ccccc2-c2nc3ccccc3[nH]2)cc1 | > 12.6 | 0.407 (≈ 0.97 µM) | > 12.6 |  |  | 0 | > 12.6 | > 12.6 | 13.3 | 0
CCN(C1CCCCC1)S(=O)(=O)c1ccc(C(=O)Nc2nc(-c3ccccn3)cs2)cc1 | 11.7 (≈ 24.8 µM) | 4.57 (≈ 9.71 µM) | > 14.1 |  |  | 0 | 0.459 (≈ 0.975 µM) | 5.19 (≈ 11 µM) | 80 | 0
CCN(C1CCCCC1)S(=O)(=O)c1ccc(C(=O)Nc2nnc(-c3ccco3)o2)cc1 | 4.32 (≈ 9.71 µM) | 4.32 (≈ 9.71 µM) | > 13.3 |  |  | 0 | 0.442 (≈ 0.994 µM) | 6.19 (≈ 13.9 µM) | 20 | 0
CCN(C1CCCCC1)S(=O)(=O)c1ccc(C(=O)Nc2nnc(-c3ccc(F)cc3)o2)cc1 | 0.966 (≈ 2.04 µM) | 4.59 (≈ 9.71 µM) | > 14.2 |  |  | 0 | 0.459 (≈ 0.971 µM) | 0.577 (≈ 1.22 µM) | 46.7 | 0
CCN(C1CCCCC1)S(=O)(=O)c1ccc(C(=O)Nc2nnc(-c3ccccc3)o2)cc1 | 0.528 (≈ 1.16 µM) | > 13.6 | > 13.6 |  |  | 0 | 0.431 (≈ 0.948 µM) | 1.61 (≈ 3.54 µM) | 53.3 | 0
O=C(CCCSc1ccccc1)N(Cc1ccncc1)c1nc2c(F)cccc2s1 | 4.15 (≈ 9.49 µM) | > 13.1 | 9.05 (≈ 20.7 µM) |  |  | 0 | 0.816 (≈ 1.86 µM) | > 13.1 | 0 | 0
COc1ccc(-c2ccc(OCCNS(=O)(=O)c3ccc(Cl)s3)nn2)cc1 | > 12.8 | > 12.8 | > 12.8 |  |  | 0 | 0.788 (≈ 1.85 µM) | 5.41 (≈ 12.7 µM) | 33.3 | 0
CCOc1ccc(-c2ccc(OCCNS(=O)(=O)c3cc(C)c(C)cc3C)nn2)cc1 | 4.24 (≈ 9.6 µM) | > 13.2 | > 13.2 |  |  | 0 | 0.752 (≈ 1.7 µM) | > 13.2 | 13.3 | 0
CCOC(=O)CCNC(=O)NCC1CC(=O)N(c2ccc(Cl)cc2)C1 (centres undefined) | > 11 | > 11 | > 11 |  | 100 | 0 | > 11 | > 11 |  | 

Continued, in another order:

IC50 [1] [µg/mL] | IC50 [2] [µg/mL] | IC50 [8] [µg/mL] | SMILES | % Inhibition [3] [%] | % Inhibition [4] [%] | % Inhibition [5] [%] | IC50 [6] [µg/mL] | IC50 [7] [µg/mL] | % Inhibition [9] [%] | % Inhibition [10] [%]
3.56 (≈ 9.37 µM) | 3.6 (≈ 9.49 µM) | 4.74 (≈ 12.5 µM) | Cc1cc(=O)[nH]c(-n2nc(C)cc2NC(=O)/C=C/c2ccc3c(c2)OCO3)n1 | 0 | 0 | 0 | 0.801 (≈ 2.11 µM) | 3.73 (≈ 9.85 µM) |  | 
3.52 (≈ 8.79 µM) | > 12 | 3.55 (≈ 8.87 µM) | COc1ccc(OC)c(-c2csc(NC(=O)Cc3ccc(SC)cc3)n2)c1 |  |  | 0 | 0.663 (≈ 1.66 µM) | > 12 | 11.35 | 0
1.96 (≈ 5.43 µM) | 5.62 (≈ 15.5 µM) | 3.62 (≈ 10 µM) | Cc1cc(=O)[nH]c(-n2nc(C)cc2NC(=O)c2c(F)cccc2Cl)n1 | 0 | 0 | 0 | 0.331 (≈ 0.915 µM) | 0.39 (≈ 1.08 µM) |  | 
> 11.3 | > 11.3 | > 11.3 | Cc1cc(=O)[nH]c(-n2nc(C)cc2NC(=O)c2ccccc2C(F)(F)F)n1 | 0 | 0 | 0 | 0.409 (≈ 1.08 µM) | 2.61 (≈ 6.91 µM) |  | 
0.449 (≈ 0.983 µM) | 4.43 (≈ 9.71 µM) | 0.137 (≈ 0.3 µM) | Cc1cc(=O)[nH]c(-n2nc(C)cc2NC(=O)c2ccc(S(=O)(=O)N3CCCCC3)cc2)n1 | 0 | 0 | 25 | 0.418 (≈ 0.915 µM) | 0.445 (≈ 0.975 µM) |  | 
0.876 (≈ 2.12 µM) | 4.01 (≈ 9.71 µM) | 0.657 (≈ 1.59 µM) | Cc1cc(=O)[nH]c(-n2nc(C)cc2NC(=O)C2c3ccccc3Oc3ccccc32)n1 | 0 | 0 | 50 | < 0.124 | 0.504 (≈ 1.22 µM) |  | 
0.338 (≈ 0.983 µM) | > 10.3 | 0.493 (≈ 1.44 µM) | CCc1cc(=O)[nH]c(-n2nc(C)cc2NC(=O)Cc2cccs2)n1 | 100 | 0 | 0 | 0.276 (≈ 0.804 µM) | 0.293 (≈ 0.853 µM) |  | 
< 0.119 | 3.84 (≈ 9.71 µM) | 0.119 (≈ 0.3 µM) | CCCc1cc(=O)[nH]c(-n2nc(C)cc2NC(=O)C23CC4CC(CC(C4)C2)C3)n1 | 100 | 75 | 100 | < 0.119 | < 0.119 |  | 
0.47 (≈ 1.08 µM) | > 13.1 | 5.1 (≈ 11.7 µM) | CCCc1cc(=O)[nH]c(-n2nc(C)cc2NC(=O)COc2ccc(Cl)cc2Cl)n1 | 75 | 0 | 0 | 0.395 (≈ 0.904 µM) | 0.362 (≈ 0.83 µM) |  | 
0.327 (≈ 0.811 µM) | 0.627 (≈ 1.55 µM) | 0.399 (≈ 0.989 µM) | CCOc1ccc2ccccc2c1C(=O)Nc1cc(C)nn1-c1nc(C)cc(=O)[nH]1 | 100 | 60 | 100 | < 0.121 | 0.364 (≈ 0.902 µM) |  | 
